Experimental data published in ChEMBL document CHEMBL2086328, “¹⁸F-labeled 2-phenylquinoxaline derivatives as potential positron emission tomography probes for in vivo imaging of β-amyloid plaques” (Eur J Med Chem, 2012).
pKi: −log10 of the molar value. The source made the active and inactive calls. The calls are words filed in the database; no cut-off is given here.

Legend:
[1] = Binding affinity to beta-amyloid
[2] = biological target: Amyloid-beta precursor protein (Homo sapiens) (UniProt P05067); test: Binding affinity to beta-amyloid in normal human brain at 1.85 MBq/[…] after 1 hr by thioflavin-S based autoradiography; conditions: 1.85 M, tested as the 18F-labelled form
In short: (§1)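 Paraffin human temporal-lobe sections (5 µm; AD case or control) deparaffinized through xylene and graded ethanol, then PBS (0.2 M, pH 7.4) for 30 min. Incubated with 18F tracer (1.85 MBq/200 µL), 1 h, room temperature; washed in 40% EtOH, rinsed in water; phosphor plate exposure 2 h.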

Mus musculus = species on record: Mus musculus; test: Binding affinity to beta-amyloid in APPswe/PSEN1 transgenic C57BL6 mouse model brain at 1.85 MBq/[…] after 1 hr by thioflavin-S based autoradiography; conditions: 1.85 M, tested as the 18F-labelled form
In short: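 Transgenic mouse brain sections deparaffinized, then incubated with 18F tracer (1.85 MBq/200 µL) for 1 h at room temperature. Washed in 40% EtOH, phosphor-imaged after 2 h exposure. Same sections then stained with 0.125% thioflavin-S in 10% EtOH for 3 min and imaged by fluorescence (excitation 405 nm, long-pass 505 nm).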

[3] = Displacement of [125I]IMPY from amyloid beta (1 to 42) after 2 hrs by gamma counting
In short: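 Competition binding against [125I]IMPY (radiochemical purity >95%) on Aβ1-42 aggregates with 1% BSA solution; inhibitor 10^-4–10^-9.5 M; 37 °C, 2 h. Free and bound separated by vacuum filtration on GF/B filters, three PBS washes (0.02 M, pH 7.4, room temperature); filters gamma-counted. Three repeats; IC50 fitted, Ki from Cheng–Prusoff.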

[4] = biological target: Amyloid-beta precursor protein (Homo sapiens) (UniProt P05067); test: Binding affinity to beta-amyloid in Alzheimer's disease patient brain at 1.85 MBq/[…] after 1 hr by thioflavin-S based autoradiography; conditions: 1.85 M, tested as the 18F-labelled form; in short: as §1
Brain [5] = test: Biodistribution in ICR mouse brain at 370 kBq, iv after 2 mins by gamma counting; format: ADME, organism-based; conditions: in vivo
In short: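 Male ICR mice (five weeks, 20–22 g), tail-vein injection of 18F tracer in 0.1 mL saline with 10% EtOH. Killed by decapitation at set times, n = 5 per time point. Organs removed, weighed and gamma-counted; %ID/g wet tissue from comparison with diluted aliquots of injected dose; mean ± SD.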

[6] = Lipophilicity, log D of the compound; format: physicochemical; conditions: octanol/water
In short: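 18F tracer (740 kBq) in 3 g n-octanol plus 3 g PBS (0.05 M, pH 7.4). Vortexed 3 min at room temperature, centrifuged 5 min at 3000 rpm; weighed samples from octanol and buffer layers counted.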

Brain [7] = test: Ratio of drug level in ICR mouse brain after 2 mins to ICR mouse brain after 60 mins at 370 kBq, iv; format: ADME, organism-based; conditions: in vivo
In short: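 Same intravenous study in ICR mice (370 kBq 18F tracer in saline/10% EtOH, n = 5 per time point). Ratio is brain %ID/g at 2 min divided by brain %ID/g at 60 min post-injection.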

Sequence of Amyloid-beta precursor protein (Homo sapiens) (P05067 whole entry): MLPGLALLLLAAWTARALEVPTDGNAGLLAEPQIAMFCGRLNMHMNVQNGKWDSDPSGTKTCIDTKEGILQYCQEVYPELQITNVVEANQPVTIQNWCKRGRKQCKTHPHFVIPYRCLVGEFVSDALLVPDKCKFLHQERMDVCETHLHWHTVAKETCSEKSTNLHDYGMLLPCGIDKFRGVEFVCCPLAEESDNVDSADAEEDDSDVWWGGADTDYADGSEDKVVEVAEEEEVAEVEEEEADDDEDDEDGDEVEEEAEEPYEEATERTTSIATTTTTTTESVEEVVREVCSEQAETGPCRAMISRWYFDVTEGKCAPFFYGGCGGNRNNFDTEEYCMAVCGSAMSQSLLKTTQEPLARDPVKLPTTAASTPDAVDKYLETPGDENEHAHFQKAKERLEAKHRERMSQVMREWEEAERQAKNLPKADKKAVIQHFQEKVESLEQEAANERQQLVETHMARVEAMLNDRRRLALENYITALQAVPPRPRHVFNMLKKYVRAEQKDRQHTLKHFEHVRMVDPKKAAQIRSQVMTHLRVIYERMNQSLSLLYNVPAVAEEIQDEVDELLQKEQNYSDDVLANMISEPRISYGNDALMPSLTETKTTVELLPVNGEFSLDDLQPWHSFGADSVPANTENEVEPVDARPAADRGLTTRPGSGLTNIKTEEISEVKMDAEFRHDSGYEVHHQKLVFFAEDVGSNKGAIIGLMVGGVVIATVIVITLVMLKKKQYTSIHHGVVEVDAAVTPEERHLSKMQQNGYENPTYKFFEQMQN

Question: With `CNc1ccc(/C=C/c2ccc(OCCOCCOCC[18F])cc2)cc1` [FLORBETABEN F18] as the molecule, how does the pKi [1] read?
Answer: The pKi was 8.65.

Question: Which Activity [2] does the source give for `CNc1ccc2nc(-c3ccc(OCCF)cc3)cnc2c1` here?
Answer: Its Activity is “inactive”.

Question: And the Activity (Mus musculus)?
Answer: Its Activity is “Active”.

Question: And the pKi [3]?
Answer: Its pKi is 8.00.

Question: What about the Activity [4] of the same molecule?
Answer: The Activity was “Active”.

Question: For `CNc1ccc(/C=C/c2ccc(OCCOCCOCC[18F])nc2)cc1` [FLORBETAPIR F 18], which Drug uptake (Brain [5]) is on record?
Answer: Its Drug uptake is 7.33 % ID/g.

Question: And the pKi [3]?
Answer: Its pKi is 8.54.

Question: And the logD [6]?
Answer: The logD was 2.41.

Question: And the Ratio (Brain [7])?
Answer: Its Ratio is 3.9.

Question: What about the pKi [1] of the same molecule?
Answer: The pKi was 8.54.

Question: With `CNc1ccc(-c2nc3ccc(O)cc3s2)cc1[18F]` [FLUTEMETAMOL F 18] as the molecule, how does the pKi [1] read?
Answer: Its pKi is 9.13.
